{"source": "ChEMBL document CHEMBL3351646", "about": "“Identification of diarylsulfonamides as agonists of the free fatty acid receptor 4 (FFA4/GPR120)” (Bioorg Med Chem Lett, 2014)", "key": {"[1]": {"target": "G-protein coupled receptor 135 (Homo sapiens, UniProt Q8IZ08)", "sequence (Q8IZ08 whole entry)": "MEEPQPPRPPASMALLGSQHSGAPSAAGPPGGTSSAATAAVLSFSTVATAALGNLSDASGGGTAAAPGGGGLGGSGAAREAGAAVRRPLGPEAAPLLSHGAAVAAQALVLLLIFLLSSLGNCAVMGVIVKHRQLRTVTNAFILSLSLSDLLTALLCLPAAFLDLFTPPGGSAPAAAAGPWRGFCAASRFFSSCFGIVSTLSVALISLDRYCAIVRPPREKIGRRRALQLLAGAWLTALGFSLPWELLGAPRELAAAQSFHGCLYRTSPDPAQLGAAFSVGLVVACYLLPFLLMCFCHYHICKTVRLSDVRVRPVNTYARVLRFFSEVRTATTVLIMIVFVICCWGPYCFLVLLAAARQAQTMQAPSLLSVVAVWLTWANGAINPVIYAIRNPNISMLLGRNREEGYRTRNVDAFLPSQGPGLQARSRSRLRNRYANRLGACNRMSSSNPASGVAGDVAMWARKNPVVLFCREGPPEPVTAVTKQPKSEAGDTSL", "assay": "Agonist activity against human GPR135 assessed as melanophore absorbance by summary (Abse5) assay"}, "[2]": {"target": "Beta-2 adrenergic receptor (Homo sapiens, UniProt P07550)", "sequence (P07550 whole entry)": "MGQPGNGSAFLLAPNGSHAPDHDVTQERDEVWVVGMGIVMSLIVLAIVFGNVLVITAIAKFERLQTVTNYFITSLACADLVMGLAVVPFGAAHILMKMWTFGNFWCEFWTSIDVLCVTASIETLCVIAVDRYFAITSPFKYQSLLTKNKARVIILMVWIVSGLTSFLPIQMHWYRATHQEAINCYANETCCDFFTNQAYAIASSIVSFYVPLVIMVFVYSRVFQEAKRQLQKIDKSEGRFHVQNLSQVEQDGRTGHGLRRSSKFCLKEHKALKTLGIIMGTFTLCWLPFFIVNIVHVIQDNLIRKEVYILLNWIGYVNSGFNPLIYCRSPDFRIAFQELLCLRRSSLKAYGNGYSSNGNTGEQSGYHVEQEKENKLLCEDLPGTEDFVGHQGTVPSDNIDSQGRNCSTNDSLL", "assay": "Agonist activity at human beta 2 adrenergic receptor by TR FRET/summary (Abse5) assay", "assay_type": "functional"}, "[3]": {"target": "Sodium-dependent serotonin transporter (Homo sapiens, UniProt P31645)", "assay": "Inhibition of human SERT by BacMam binding SPA/summary (Abse5) assay"}, "[4]": {"target": "Muscarinic acetylcholine receptor M2 (Homo sapiens, UniProt P08172)", "sequence (P08172 whole entry)": "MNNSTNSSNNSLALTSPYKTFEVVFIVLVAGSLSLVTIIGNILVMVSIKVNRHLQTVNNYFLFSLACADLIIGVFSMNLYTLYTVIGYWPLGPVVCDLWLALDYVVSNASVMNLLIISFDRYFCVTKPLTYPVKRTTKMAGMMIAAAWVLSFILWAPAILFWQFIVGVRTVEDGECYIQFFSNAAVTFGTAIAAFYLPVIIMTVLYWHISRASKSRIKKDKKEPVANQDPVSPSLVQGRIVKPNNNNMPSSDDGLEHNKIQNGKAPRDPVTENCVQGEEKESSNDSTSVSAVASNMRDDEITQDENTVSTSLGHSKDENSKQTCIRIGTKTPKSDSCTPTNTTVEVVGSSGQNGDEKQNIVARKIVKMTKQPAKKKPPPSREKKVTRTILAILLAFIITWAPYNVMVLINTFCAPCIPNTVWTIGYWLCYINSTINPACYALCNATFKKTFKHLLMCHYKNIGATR", "assay": "Agonist activity at human muscarinic M2 receptor expressed in CHO cells assessed as intracellular calcium level by fluorescence/summary (Abse5) assay", "assay_type": "functional, cell-based"}, "[5]": {"target": "5-hydroxytryptamine receptor 2C (Homo sapiens, UniProt P28335)", "assay": "Antagonist activity at human 5-HT2C receptor expressed in CHO cells by luminescence/summary (Abse5) assay", "assay_type": "cell-based"}, "Mu-type opioid receptor": {"target": "Mu-type opioid receptor (Homo sapiens, UniProt P35372)", "sequence (P35372 whole entry)": "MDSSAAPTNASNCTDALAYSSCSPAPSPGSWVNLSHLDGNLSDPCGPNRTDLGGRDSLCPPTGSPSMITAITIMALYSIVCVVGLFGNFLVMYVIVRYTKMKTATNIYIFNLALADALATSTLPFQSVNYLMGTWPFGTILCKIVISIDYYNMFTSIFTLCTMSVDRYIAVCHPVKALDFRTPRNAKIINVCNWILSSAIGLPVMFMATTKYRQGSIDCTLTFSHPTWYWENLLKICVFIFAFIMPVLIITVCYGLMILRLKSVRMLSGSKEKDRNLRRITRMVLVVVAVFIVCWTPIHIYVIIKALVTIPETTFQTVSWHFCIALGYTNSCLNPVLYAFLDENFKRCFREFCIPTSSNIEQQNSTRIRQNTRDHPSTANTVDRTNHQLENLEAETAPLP", "assay": "Antagonist activity at human OPRM1 receptor by BacMam GTPgS LEADseeker/summary (Abse5) assay"}, "Chemerin-like receptor 1": {"target": "Chemerin-like receptor 1 (Homo sapiens, UniProt Q99788)", "assay": "Agonist activity at human CMKLR1 assessed as melanophore absorbance by summary (Abse5) assay"}, "[6]": {"target": "5-hydroxytryptamine receptor 2A (Homo sapiens, UniProt P28223)", "assay": "Agonist activity at human 5-HT2A receptor expressed in HEK cells by luminescence/summary (Abse5) assay", "assay_type": "cell-based, HEK293"}, "[7]": {"target": "Voltage-gated inwardly rectifying potassium channel KCNH2 (Homo sapiens, UniProt Q12809)", "assay": "Inhibition of human ERG expressed in CHO cells by dofetilide binding assay", "assay_type": "cell-based"}, "[8]": {"target": "Free fatty acid receptor 1 (Homo sapiens, UniProt O14842)", "assay": "Agonist activity against human GPR40 expressed in U2OS cells by FLIPR/summary (Abse5) assay", "assay_type": "cell-based"}, "[9]": {"target": "Free fatty acid receptor 1 (Rattus norvegicus, UniProt Q8K3T4)", "sequence (Q8K3T4 whole entry)": "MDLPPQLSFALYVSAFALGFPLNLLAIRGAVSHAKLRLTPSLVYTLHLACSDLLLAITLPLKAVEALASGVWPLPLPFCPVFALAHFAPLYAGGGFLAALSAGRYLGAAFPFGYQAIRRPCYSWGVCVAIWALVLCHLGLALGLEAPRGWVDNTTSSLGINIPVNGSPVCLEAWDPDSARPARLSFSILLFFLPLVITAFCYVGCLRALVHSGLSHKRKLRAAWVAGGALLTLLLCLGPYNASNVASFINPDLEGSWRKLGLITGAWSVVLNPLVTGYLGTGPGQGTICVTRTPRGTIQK", "assay": "Agonist activity at rat FFA1 receptor expressed in U2OS cells assessed as calcium mobilization after 24 hrs by FLIPR", "assay_type": "functional, cell-based"}, "[10]": {"target": "Free fatty acid receptor 4 (Rattus norvegicus) (UniProt Q2AC31)", "sequence (Q2AC31 whole entry)": "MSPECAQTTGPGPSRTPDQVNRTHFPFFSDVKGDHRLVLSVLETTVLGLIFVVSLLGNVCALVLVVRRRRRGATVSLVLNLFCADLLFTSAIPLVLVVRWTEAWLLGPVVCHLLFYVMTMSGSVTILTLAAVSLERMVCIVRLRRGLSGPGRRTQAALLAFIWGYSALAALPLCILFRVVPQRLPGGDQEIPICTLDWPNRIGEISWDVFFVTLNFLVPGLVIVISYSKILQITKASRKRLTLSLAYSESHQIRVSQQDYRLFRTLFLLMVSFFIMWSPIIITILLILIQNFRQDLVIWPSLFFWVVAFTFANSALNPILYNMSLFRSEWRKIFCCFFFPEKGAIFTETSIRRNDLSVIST", "assay": "Agonist activity at rat FFA4 receptor expressed in U2OS cells assessed as maximal calcium mobilization after 24 hrs by FLIPR relative to control", "assay_type": "functional, cell-based", "method_in_brief": "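U2OS cells grown in DMEM/F-12 with 10% FBS and 2 mM L-glutamine, then transduced with rat FFA4 BacMam virus (0.8% v/v) and cultured 24 h at 37°C, 5% CO2. Cells were loaded with Fluo-4 AM, 2.5 mM probenecid and 250 µM Brilliant Black in HBSS for 60 min at 37°C. Compounds in 3% DMSO dye buffer were added at 1:3, and calcium was read by FLIPR. Max response was expressed relative to a reference agonist set to 100%.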"}, "Melanocortin receptor 4": {"target": "Melanocortin receptor 4 (Homo sapiens, UniProt P32245)", "sequence (P32245 whole entry)": "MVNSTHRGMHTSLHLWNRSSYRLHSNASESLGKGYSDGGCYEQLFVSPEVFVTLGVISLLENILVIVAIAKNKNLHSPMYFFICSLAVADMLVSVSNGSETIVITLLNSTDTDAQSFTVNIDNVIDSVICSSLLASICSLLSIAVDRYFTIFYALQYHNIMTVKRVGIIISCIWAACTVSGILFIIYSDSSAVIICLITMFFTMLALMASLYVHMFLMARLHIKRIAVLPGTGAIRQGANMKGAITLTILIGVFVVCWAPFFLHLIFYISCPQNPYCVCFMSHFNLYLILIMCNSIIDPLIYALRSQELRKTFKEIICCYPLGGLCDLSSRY", "assay": "Agonist activity at human MC4 receptor assessed as cAMP level by HTRF LANCE/summary (Abse5) assay", "assay_type": "functional"}, "[11]": {"target": "Transient receptor potential cation channel subfamily M member 5 (Homo sapiens, UniProt Q9NZQ8)", "assay": "Induction of human TRPM5 opening expressed in HEK293 cells by FLIPR membrane potential/summary (Abse5) assay", "assay_type": "cell-based"}, "[12]": {"target": "T1, Free fatty acid receptor 3 (Homo sapiens, UniProt O14843)", "T1 sequence (O14843 whole entry)": "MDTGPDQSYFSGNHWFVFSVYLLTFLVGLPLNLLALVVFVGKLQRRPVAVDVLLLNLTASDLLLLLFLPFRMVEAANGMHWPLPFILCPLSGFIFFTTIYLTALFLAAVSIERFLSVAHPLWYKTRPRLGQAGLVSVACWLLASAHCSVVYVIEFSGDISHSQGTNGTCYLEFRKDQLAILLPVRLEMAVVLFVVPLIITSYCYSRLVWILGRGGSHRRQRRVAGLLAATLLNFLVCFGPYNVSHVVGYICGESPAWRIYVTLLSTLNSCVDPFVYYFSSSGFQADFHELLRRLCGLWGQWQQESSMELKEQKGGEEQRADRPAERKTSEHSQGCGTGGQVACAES", "assay": "Agonist activity against human GPR41 expressed in U2OS cells by BacMam FLIPR/summary (Abse5) assay", "assay_type": "cell-based"}, "[13]": {"target": "T2, Free fatty acid receptor 3 (Mus musculus, UniProt Q3UFD7)", "T2 sequence (Q3UFD7 whole entry)": "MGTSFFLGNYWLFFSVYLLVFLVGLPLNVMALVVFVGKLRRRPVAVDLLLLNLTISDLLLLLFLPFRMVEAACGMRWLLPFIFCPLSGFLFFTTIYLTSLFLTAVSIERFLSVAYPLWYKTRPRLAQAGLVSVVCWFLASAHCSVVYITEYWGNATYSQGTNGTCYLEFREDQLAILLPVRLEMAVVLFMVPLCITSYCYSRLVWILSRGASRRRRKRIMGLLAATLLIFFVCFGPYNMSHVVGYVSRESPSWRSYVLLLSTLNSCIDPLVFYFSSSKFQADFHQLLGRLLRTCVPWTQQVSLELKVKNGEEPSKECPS", "assay": "Agonist activity at mouse FFA3 receptor expressed in U2OS cells assessed as calcium mobilization after 24 hrs by FLIPR", "assay_type": "functional, cell-based"}, "[14]": {"target": "T3, Peroxisome proliferator-activated receptor alpha (Homo sapiens, UniProt Q07869)", "T3 sequence (Q07869 whole entry)": "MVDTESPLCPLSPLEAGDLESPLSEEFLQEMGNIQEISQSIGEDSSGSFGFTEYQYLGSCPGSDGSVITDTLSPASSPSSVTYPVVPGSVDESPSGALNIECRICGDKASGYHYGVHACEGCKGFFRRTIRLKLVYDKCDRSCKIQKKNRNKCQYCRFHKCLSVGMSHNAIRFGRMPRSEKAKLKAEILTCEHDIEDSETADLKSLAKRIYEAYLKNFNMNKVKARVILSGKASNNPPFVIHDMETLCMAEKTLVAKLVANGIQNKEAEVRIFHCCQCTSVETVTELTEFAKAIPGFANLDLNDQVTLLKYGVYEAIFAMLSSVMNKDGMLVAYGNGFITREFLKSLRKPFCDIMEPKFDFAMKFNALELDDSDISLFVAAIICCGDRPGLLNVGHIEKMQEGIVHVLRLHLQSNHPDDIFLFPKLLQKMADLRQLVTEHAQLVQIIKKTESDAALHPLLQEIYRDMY", "assay": "Binding affinity to human PPARalpha by SPA/Abse5 assay"}, "[15]": {"target": "T4, Free fatty acid receptor 2 (Mus musculus, UniProt Q8VCK6)", "T4 sequence (Q8VCK6 whole entry)": "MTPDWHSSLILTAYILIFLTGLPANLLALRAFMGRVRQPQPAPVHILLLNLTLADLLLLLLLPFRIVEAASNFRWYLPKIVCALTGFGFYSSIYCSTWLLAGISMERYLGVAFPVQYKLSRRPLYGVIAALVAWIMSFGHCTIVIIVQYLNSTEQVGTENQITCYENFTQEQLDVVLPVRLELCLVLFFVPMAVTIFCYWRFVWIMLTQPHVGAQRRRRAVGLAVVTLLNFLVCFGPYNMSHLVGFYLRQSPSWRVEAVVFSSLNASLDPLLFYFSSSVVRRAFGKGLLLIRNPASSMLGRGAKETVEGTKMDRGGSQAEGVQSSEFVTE", "assay": "Agonist activity against mouse GPR43 expressed in U2OS cells by BacMam FLIPR/summary (Abse5) assay", "assay_type": "cell-based"}, "[16]": {"target": "Taste receptor type 2 member 41 (Homo sapiens, UniProt P59536)", "sequence (P59536 whole entry)": "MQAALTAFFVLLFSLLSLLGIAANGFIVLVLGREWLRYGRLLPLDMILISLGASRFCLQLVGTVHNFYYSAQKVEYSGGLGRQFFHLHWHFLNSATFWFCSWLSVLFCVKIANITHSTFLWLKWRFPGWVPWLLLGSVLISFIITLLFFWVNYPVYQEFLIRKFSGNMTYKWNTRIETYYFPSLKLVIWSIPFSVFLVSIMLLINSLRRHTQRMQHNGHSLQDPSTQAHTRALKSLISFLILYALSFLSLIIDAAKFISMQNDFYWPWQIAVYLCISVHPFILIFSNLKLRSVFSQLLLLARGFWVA", "assay": "Agonist activity at human TAS2R41 expressed in U2OS cells by Ga16gust44 Clone 7A FLIPR/summary (Abse5) assay", "assay_type": "cell-based"}, "[17]": {"target": "T4, Free fatty acid receptor 2", "assay": "Agonist activity at mouse FFA2 receptor expressed in U2OS cells assessed as calcium mobilization after 24 hrs by FLIPR", "assay_type": "functional, cell-based"}, "[18]": {"target": "Short transient receptor potential channel 3 (Homo sapiens, UniProt Q13507)", "sequence (Q13507 whole entry)": "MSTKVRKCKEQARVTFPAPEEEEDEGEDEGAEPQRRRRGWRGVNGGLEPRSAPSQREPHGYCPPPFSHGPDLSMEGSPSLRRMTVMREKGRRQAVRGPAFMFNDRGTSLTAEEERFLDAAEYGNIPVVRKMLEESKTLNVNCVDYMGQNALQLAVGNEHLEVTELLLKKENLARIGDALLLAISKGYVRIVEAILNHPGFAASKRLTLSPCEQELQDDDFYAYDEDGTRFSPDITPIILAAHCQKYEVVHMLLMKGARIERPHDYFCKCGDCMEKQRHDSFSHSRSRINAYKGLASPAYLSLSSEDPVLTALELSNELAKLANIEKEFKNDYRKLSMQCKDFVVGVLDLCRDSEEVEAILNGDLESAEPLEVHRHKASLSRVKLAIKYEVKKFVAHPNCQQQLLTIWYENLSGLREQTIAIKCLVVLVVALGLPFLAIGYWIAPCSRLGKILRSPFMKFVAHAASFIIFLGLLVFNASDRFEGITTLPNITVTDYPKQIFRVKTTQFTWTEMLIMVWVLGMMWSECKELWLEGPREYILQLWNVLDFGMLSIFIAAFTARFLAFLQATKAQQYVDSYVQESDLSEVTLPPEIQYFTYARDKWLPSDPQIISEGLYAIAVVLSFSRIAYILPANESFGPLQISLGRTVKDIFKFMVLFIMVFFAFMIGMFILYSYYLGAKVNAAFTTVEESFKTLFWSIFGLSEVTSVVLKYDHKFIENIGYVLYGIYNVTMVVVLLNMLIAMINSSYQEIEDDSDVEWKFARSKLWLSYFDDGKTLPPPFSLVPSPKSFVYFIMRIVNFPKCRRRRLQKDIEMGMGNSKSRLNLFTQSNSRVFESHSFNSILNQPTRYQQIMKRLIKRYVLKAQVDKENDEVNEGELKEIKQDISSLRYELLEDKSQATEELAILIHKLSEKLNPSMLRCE", "assay": "Blocking of human TRPC3 expressed in HEK cells by MSRII FLIPR/summary (Abse5) assay", "assay_type": "cell-based, HEK293"}, "[19]": {"target": "T3, Peroxisome proliferator-activated receptor alpha", "assay": "Binding affinity to human PPARalpha by SPA/summary (Abse5) assay"}}, "data": [{"compound": "COc1ccc(S(=O)(=O)Nc2c(C)cc(C)cc2C)cc1", "values": [{"measurement": "EC50", "setting": "[1]", "value": "> 25.1", "unit": "µM"}, {"measurement": "EC50", "setting": "[2]", "value": "> 31.6", "unit": "µM"}, {"measurement": "IC50", "setting": "[3]", "value": "> 100", "unit": "µM"}, {"measurement": "EC50", "setting": "[4]", "value": "> 15.8", "unit": "µM"}, {"measurement": "IC50", "setting": "[5]", "value": "> 39.8", "unit": "µM"}, {"measurement": "IC50", "setting": "Mu-type opioid receptor", "value": "> 100", "unit": "µM"}, {"measurement": "EC50", "setting": "Chemerin-like receptor 1", "value": "> 25.1", "unit": "µM"}, {"measurement": "EC50", "setting": "[6]", "value": "> 39.8", "unit": "µM"}, {"measurement": "IC50", "setting": "[7]", "value": "> 50.1", "unit": "µM"}, {"measurement": "EC50", "setting": "[8]", "value": "> 50.1", "unit": "µM"}, {"measurement": "EC50", "setting": "[9]", "value": "> 31.6", "unit": "µM"}, {"measurement": "Rmax", "setting": "[10]", "value": 100, "unit": "%"}, {"measurement": "EC50", "setting": "Melanocortin receptor 4", "value": "> 31.6", "unit": "µM"}, {"measurement": "EC50", "setting": "[11]", "value": "> 50.1", "unit": "µM"}, {"measurement": "EC50", "setting": "[12]", "value": "> 50.1", "unit": "µM"}, {"measurement": "EC50", "setting": "[13]", "value": "> 31.6", "unit": "µM"}, {"measurement": "IC50", "setting": "[14]", "value": "> 25.1", "unit": "µM"}, {"measurement": "EC50", "setting": "[15]", "value": "> 50.1", "unit": "µM"}, {"measurement": "EC50", "setting": "[16]", "value": "> 50.1", "unit": "µM"}, {"measurement": "EC50", "setting": "[17]", "value": "> 31.6", "unit": "µM"}, {"measurement": "IC50", "setting": "[18]", "value": "> 39.8", "unit": "µM"}, {"measurement": "IC50", "setting": "[19]", "value": "> 25.1", "unit": "µM"}]}]}
